Reference: ChEMBL document CHEMBL1122866, “3-Phenyl-1-indanamines. Potential antidepressant activity and potent inhibition of dopamine, norepinephrine, and serotonin uptake” (J Med Chem, 1985)
Where “and” joins values, the source holds several entries; their conditions need not be identical. Identical values can stand only once.

Organism: Mus musculus
Test: Antagonistic activity against tetrabenazine-induced ptosis in mice.
Format: functional
Settings: not given
Procedure, shortened: (§1)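 Mice dosed intraperitoneally; the result is reported as the ED50 in μmol/kg with a range in parentheses. Test compounds are racemates of >95% isomeric purity by TLC.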

| SMILES | ED50 |
| --- | --- |
| CNC1CC(c2ccc(F)c(Cl)c2)c2ccccc21.Cl (stereo in doubt; 70) | 32 µmol/kg |
| CCCN(CCC)C1CC(c2ccc(Cl)c(Cl)c2)c2ccccc21.Cl (stereo in doubt; 90) | >100 µmol/kg |
| CN(C)C1CC(c2ccc(F)cc2)c2ccc(C(F)(F)F)cc21.Cl (stereo in doubt; 82) | >111 µmol/kg |
| CCN(CC)C1CC(c2ccc(Cl)c(Cl)c2)c2ccccc21.Cl (stereo in doubt; 86) | >108 µmol/kg |
| CN(C)C1CC(c2ccc(F)c(Cl)c2)c2ccccc21.Cl (stereo in doubt; 44) | 4.5 µmol/kg |
| CN1CCN(C2CC(c3ccc(Cl)c(Cl)c3)c3ccccc32)CC1 (single isomer, unassigned; (+)-101) [listing 1 of 2 here] | >91 µmol/kg |
| Clc1ccc(C2CC(NCCc3ccccc3)c3ccccc32)cc1Cl (stereo unspecified) [listing 1 of 2 here] | >85 µmol/kg |
| CN(C)C1CC(c2ccccc2)c2ccccc21.Cl (stereo in doubt; 59) | >143 µmol/kg |
| CNC1CC(c2ccc(F)c(Cl)c2)c2ccccc21.Cl (stereo in doubt; 43) | 12 µmol/kg |
| CN(C)C1CC(c2ccc(F)cc2)c2ccc(F)cc21 (stereo unspecified) [listing 1 of 2 here] | >147 µmol/kg |
| CN(C)C1CC(c2ccc(F)c(Cl)c2)c2ccccc21.Cl (stereo in doubt; 71) | 13 µmol/kg |
| Cl.Clc1ccc(C2CC(NCCc3ccccc3)c3ccccc32)cc1Cl (stereo unspecified) | 33 µmol/kg |

Same assay, conditions: Mus musculus; read-out: ED50

| SMILES | ED50 |
| --- | --- |
| Clc1ccc(C2CC(N3CCCC3)c3ccccc32)cc1Cl (stereo in doubt; 97) [listing 1 of 2 here] | > 108 µmol/kg |
| CCCNC1CC(c2ccc(Cl)c(Cl)c2)c2ccccc21 (stereo in doubt; 88) [listing 1 of 2 here] | > 112 µmol/kg |
| CN(C)C1CC(c2ccc(Cl)cc2Cl)c2ccccc21 (stereo in doubt; 75) [listing 1 of 2 here] | 23 µmol/kg |

The molecules below were run against Norepinephrine transporter (Rattus norvegicus, UniProt Q9WTR4) (assay: Inhibition of noradrenaline uptake in rat synaptosomal fraction). Settings: not given.
Chain of Norepinephrine transporter (Q9WTR4 whole entry): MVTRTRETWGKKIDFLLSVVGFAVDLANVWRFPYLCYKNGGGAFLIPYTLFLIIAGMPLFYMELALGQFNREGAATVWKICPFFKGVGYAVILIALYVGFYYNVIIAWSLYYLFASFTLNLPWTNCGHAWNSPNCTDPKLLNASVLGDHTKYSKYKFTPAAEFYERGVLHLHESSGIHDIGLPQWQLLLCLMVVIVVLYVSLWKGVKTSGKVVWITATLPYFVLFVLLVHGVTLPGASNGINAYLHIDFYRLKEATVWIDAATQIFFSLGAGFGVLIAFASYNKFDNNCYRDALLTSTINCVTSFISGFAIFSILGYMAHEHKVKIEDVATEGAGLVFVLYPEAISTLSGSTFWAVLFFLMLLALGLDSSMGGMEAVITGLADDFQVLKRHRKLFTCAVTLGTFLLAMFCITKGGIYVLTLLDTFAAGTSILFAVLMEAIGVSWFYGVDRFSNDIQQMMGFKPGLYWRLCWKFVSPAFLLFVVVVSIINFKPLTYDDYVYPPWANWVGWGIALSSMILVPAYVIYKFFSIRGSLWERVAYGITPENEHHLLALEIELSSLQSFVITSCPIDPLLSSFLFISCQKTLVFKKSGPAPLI
Format: functional
Procedure, shortened: (§2)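 Synaptosomal uptake of DA, NE or 5-HT measured. The IC50 is in nM and is the mean of at least two determinations, each using five test concentrations in triplicate.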

| SMILES | IC50 |
| --- | --- |
| CCNC1CC(c2ccc(Cl)c(Cl)c2)c2ccccc21.Cl (stereo in doubt; 84) | 0.049 µM |
| CN(C)C1CC(c2ccc(F)cc2)c2ccc(C(F)(F)F)cc21.Cl (stereo in doubt; 82) | 0.35 µM |
| CN(C)C1CC(c2ccc(Cl)c(Cl)c2)c2ccccc21.Cl (stereo unspecified) | 0.0024 µM |
| CCN(CC)C1CC(c2ccc(Cl)c(Cl)c2)c2ccccc21.Cl (stereo in doubt; 86) | 0.013 µM |
| CN(C)C1CC(c2ccc(Cl)cc2Cl)c2ccccc21 (stereo in doubt; 75) [listing 1 of 2 here] | 0.034 µM |
| CN(C)C1CC(c2ccccc2)c2ccccc21.Cl (stereo in doubt; 59) | 0.041 µM |
| CN(C)C1CC(c2ccc(F)cc2)c2ccc(F)cc21 (stereo unspecified) [listing 1 of 2 here] | 0.09 µM |

Organism: Mus musculus
Test: Antagonistic activity against 5-HTP induced potentiation in mice
Format: functional
Settings: not given
Procedure, shortened: as §1

| SMILES | ED50 |
| --- | --- |
| CNC1CC(c2cccc(Cl)c2)c2ccccc21 (stereo in doubt; 66) | 124 µmol/kg |
| CN(C)C1CC(c2ccc(Br)cc2)c2ccccc21 (stereo in doubt; 65) | 12 µmol/kg |
| CCCNC1CC(c2ccc(Cl)c(Cl)c2)c2ccccc21 (stereo in doubt; 88) [listing 2 of 2 here] | > 112 µmol/kg |
| CN(C)C1CC(c2ccc(F)c(Cl)c2)c2ccccc21 (stereo in doubt; 44) | 37 µmol/kg |
| CN(C)C1CC(c2ccc(F)cc2)c2ccc(C(F)(F)F)cc21 (stereo in doubt; 82) | 101 µmol/kg |
| CNC1CC(c2ccc(Cl)c(Cl)c2)c2ccc(O)cc21 (stereo in doubt; 54) | > 128 µmol/kg |
| CCNC1CC(c2ccc(Cl)c(Cl)c2)c2ccccc21 (stereo in doubt; 83) | 26 µmol/kg |
| CN(C)C1CC(c2cccc(Cl)c2)c2ccccc21 (stereo in doubt; 67) | 78 µmol/kg |
| CN1CCN(C2CC(c3ccc(Cl)c(Cl)c3)c3ccccc32)CC1 (stereo in doubt; 102) | > 89 µmol/kg |
| CN(C)C1CC(c2ccc(F)c(F)c2)c2ccccc21 (stereo unspecified) | 73 µmol/kg and 42 µmol/kg |
| CN1Cc2c(N)cccc2C(c2ccccc2)C1 (stereo unspecified) | > 56 µmol/kg |
| CN(C)C1CC(c2ccc(Cl)c(Cl)c2)c2ccc(F)cc21 (stereo in doubt; 77) | 29 µmol/kg |
| Clc1ccc(C2CC(N3CCCC3)c3ccccc32)cc1Cl (stereo in doubt; 98) | 161 µmol/kg |
| CN(C)C1CC(c2ccc(Cl)cc2)c2ccccc21 (stereo in doubt; 63) | 14 µmol/kg |
| CN1CCN(C2CC(c3ccc(Cl)c(Cl)c3)c3ccccc32)CC1 (single isomer, unassigned; (+)-102) [listing 1 of 2 here] | > 89 µmol/kg |
| CN1CCN(C2CC(c3ccc(Cl)c(Cl)c3)c3ccccc32)CC1 (stereo in doubt; (-)-102) | > 89 µmol/kg |
| CNC1CC(c2ccc(F)c(F)c2)c2ccccc21 (stereo in doubt; 68) | 63 µmol/kg |
| Clc1ccc(C2CC(NCc3ccccc3)c3ccccc32)cc1Cl (stereo in doubt; 93) | 47 µmol/kg |
| CNC1CC(c2ccc(Br)cc2)c2ccccc21 (stereo in doubt; 36) | 8.8 µmol/kg |
| CNC1CC(c2ccc(Cl)cc2)c2ccccc21 (stereo unspecified) | 34 µmol/kg and 22 µmol/kg |

| SMILES | ED50 |
| --- | --- |
| CN(C)C1CC(c2ccc(F)cc2)c2ccc(F)cc21 (stereo unspecified) [listing 2 of 2 here] | > 29 µmol/kg and 21 µmol/kg |
| CN1CCN(C2CC(c3ccc(Cl)c(Cl)c3)c3ccccc32)CC1 (single isomer, unassigned; (-)) | > 92 µmol/kg |
| Clc1ccc(C2CC(N3CCCCC3)c3ccccc32)cc1Cl (stereo in doubt; 99) [listing 1 of 2 here] | > 209 µmol/kg |
| Clc1ccc(C2CC(NCc3ccccc3)c3ccccc32)cc1Cl (stereo in doubt; 94) | 207 µmol/kg |
| CN(C)C1CC(c2ccccc2)c2ccccc21 (stereo in doubt; 59) | > 36 µmol/kg |
| Clc1ccc(C2CC(NCCc3ccccc3)c3ccccc32)cc1Cl (stereo unspecified) [listing 2 of 2 here] | > 85 µmol/kg and 142 µmol/kg |
| CN(C)C1CC(c2cccc(Cl)c2)c2ccccc21 (stereo in doubt; 40) | 43 µmol/kg |
| CN(C)C1CC(c2ccc(Cl)cc2)c2ccccc21 (stereo in doubt; 35) | 48 µmol/kg |
| CCCN(CCC)C1CC(c2ccc(Cl)c(Cl)c2)c2ccccc21 (stereo in doubt; 89) | > 100 µmol/kg |
| CNC1CC(c2ccc(Cl)cc2Cl)c2ccccc21 (stereo in doubt; 48) | 67 µmol/kg |
| CN(C)C1CC(c2ccc(F)cc2)c2ccccc21 (stereo in doubt; 33) | 45 µmol/kg |
| CNC1CC(c2ccc(F)cc2)c2ccccc21 (stereo in doubt; 60) | 72 µmol/kg |
| CN(C)C1CC(c2ccc(Cl)cc2Cl)c2ccccc21 (stereo in doubt; 49) | 19 µmol/kg |
| CN1CCN(C2CC(c3ccc(Cl)c(Cl)c3)c3ccccc32)CC1 (single isomer, unassigned; (+)-101) [listing 2 of 2 here] | > 91 µmol/kg |
| CN(C)C1CC(c2ccc(F)cc2)c2ccc(C(F)(F)F)cc21 (stereo in doubt; 57) | 123 µmol/kg |
| CN(C)C1CC(c2ccc(F)c(Cl)c2)c2ccccc21 (stereo in doubt; 71) | 51 µmol/kg |
| Clc1ccc(C2CC(N3CCCC3)c3ccccc32)cc1Cl (stereo in doubt; 97) [listing 2 of 2 here] | > 108 µmol/kg |
| CN(C)C1CC(c2ccc(Cl)c(Cl)c2)c2ccc(F)cc21 (stereo in doubt; 51) | 20 µmol/kg |
| Clc1ccc(C2CC(N3CCCCC3)c3ccccc32)cc1Cl (stereo in doubt; 100) | > 209 µmol/kg |
| CN(C)C1CC(c2ccccc2)c2ccccc21 (stereo in doubt; 31) | > 35 µmol/kg |

| SMILES | ED50 |
| --- | --- |
| CCNC1CC(c2ccc(Cl)c(Cl)c2)c2ccccc21 (stereo in doubt; 84) | 26 µmol/kg |
| CCN(CC)C1CC(c2ccc(Cl)c(Cl)c2)c2ccccc21 (stereo in doubt; 86) | 204 µmol/kg |
| CCN(CC)C1CC(c2ccc(Cl)c(Cl)c2)c2ccccc21 (stereo in doubt; 85) | 19 µmol/kg |
| CNC1CC(c2ccc(F)c(F)c2)c2ccccc21 (stereo in doubt; 41) | 22 µmol/kg |
| CN(C)C1CC(c2ccc(Br)cc2)c2ccccc21 (stereo in doubt; 37) | 8.4 µmol/kg |
| CN(C)C1CC(c2ccc(Cl)cc2Cl)c2ccccc21 (stereo in doubt; 75) [listing 2 of 2 here] | 19 µmol/kg |
| CNC1CC(c2ccc(Cl)c(Cl)c2)c2ccc(F)cc21 (stereo in doubt; 50) | 27 µmol/kg |
| CCCNC1CC(c2ccc(Cl)c(Cl)c2)c2ccccc21 (stereo in doubt; 87) | 87 µmol/kg |
| CNC1CC(c2ccc(Br)cc2)c2ccccc21 (stereo in doubt; 64) | 6.6 µmol/kg |
| CNC1CC(c2ccc(F)cc2)c2ccccc21 (stereo in doubt; 32) | > 144 µmol/kg |
| CN(C)C1CC(c2ccc(F)cc2)c2ccccc21 (stereo in doubt; 61) | 25 µmol/kg |
| CNC1CC(c2ccc(Cl)c(Cl)c2)c2ccc(F)cc21 (stereo in doubt; 76) | 15 µmol/kg |
| CCCN(CCC)C1CC(c2ccc(Cl)c(Cl)c2)c2ccccc21 (stereo in doubt; 90) | > 100 µmol/kg |
| CN(C)C1CC(c2ccc(Cl)c(Cl)c2)c2ccccc21 (stereo unspecified) | 5 µmol/kg and 10 µmol/kg |
| CNC1CC(c2cccc(Cl)c2)c2ccccc21 (stereo in doubt; 39) | 92 µmol/kg |
| CNC1CC(c2ccc(F)c(Cl)c2)c2ccccc21 (stereo in doubt; 43) | 47 µmol/kg |
| CNC1CC(c2ccc(F)c(Cl)c2)c2ccccc21 (stereo in doubt; 70) | 30 µmol/kg |
| CNC1CC(c2ccc(Cl)cc2Cl)c2ccccc21 (stereo in doubt; 74) | 71 µmol/kg |

These molecules were tested against Sodium-dependent dopamine transporter (Rattus norvegicus, UniProt P23977) (assay: Inhibition of dopamine uptake in rat synaptosomal fraction). Settings: not given.
Chain of Sodium-dependent dopamine transporter (P23977 whole entry): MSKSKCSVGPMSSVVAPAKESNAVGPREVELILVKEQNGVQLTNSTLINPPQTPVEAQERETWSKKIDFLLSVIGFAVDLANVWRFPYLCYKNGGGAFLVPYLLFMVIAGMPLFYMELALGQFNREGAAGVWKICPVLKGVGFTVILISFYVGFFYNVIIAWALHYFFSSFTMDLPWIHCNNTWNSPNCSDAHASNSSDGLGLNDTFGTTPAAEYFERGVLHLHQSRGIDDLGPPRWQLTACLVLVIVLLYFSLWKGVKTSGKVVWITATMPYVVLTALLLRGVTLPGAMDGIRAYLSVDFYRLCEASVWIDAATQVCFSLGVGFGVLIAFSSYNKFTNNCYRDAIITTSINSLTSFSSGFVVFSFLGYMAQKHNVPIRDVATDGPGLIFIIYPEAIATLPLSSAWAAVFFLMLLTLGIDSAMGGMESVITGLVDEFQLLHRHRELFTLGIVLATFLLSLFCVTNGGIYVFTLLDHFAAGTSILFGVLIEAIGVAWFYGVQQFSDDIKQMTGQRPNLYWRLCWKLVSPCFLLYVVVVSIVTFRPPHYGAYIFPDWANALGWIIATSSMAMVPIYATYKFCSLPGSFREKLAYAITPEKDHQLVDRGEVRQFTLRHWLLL
Format: functional

| SMILES | IC50 |
| --- | --- |
| Clc1ccc(C2CC(N3CCCCC3)c3ccccc32)cc1Cl (stereo in doubt; 99) [listing 2 of 2 here] | 0.72 µM |
| Clc1ccc(C2CC(N3CCCC3)c3ccccc32)cc1Cl (stereo in doubt; 97) [listing 1 of 2 here] | 0.32 µM |
| CN1CCN(C2CC(c3ccc(Cl)c(Cl)c3)c3ccccc32)CC1 (single isomer, unassigned; (+)-102) [listing 2 of 2 here] | 1.7 µM |
| CCCN(CCC)C1CC(c2ccc(Cl)c(Cl)c2)c2ccccc21.Cl (stereo in doubt; 90) | 0.18 µM |
| CN1CCN(C2CC(c3ccc(Cl)c(Cl)c3)c3ccccc32)CC1 (single isomer, unassigned; (+)-101) [listing 1 of 2 here] | 0.34 µM |

What follows are molecules tested against Sodium-dependent serotonin transporter (Rattus norvegicus, UniProt P31652) (assay: Inhibition of 5-HT uptake in rat synaptosomal fraction). Settings: not given.
Chain of Sodium-dependent serotonin transporter (P31652 whole entry): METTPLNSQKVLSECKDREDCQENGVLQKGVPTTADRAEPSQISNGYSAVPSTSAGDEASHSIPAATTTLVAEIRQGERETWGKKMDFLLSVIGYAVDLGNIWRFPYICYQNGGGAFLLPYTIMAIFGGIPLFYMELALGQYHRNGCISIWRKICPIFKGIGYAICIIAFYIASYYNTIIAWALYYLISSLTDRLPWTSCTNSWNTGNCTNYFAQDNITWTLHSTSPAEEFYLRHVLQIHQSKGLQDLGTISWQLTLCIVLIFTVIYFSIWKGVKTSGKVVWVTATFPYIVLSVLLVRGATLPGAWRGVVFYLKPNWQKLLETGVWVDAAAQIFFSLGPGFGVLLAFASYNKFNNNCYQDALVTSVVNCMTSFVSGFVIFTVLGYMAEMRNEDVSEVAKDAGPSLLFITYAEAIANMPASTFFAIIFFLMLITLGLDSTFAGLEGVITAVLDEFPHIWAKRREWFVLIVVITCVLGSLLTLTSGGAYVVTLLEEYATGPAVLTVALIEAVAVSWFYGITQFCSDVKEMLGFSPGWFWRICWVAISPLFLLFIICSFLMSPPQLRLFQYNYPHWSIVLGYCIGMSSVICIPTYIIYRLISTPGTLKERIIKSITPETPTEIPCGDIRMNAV
Format: functional
Procedure, shortened: as §2

| SMILES | IC50 |
| --- | --- |
| CCNC1CC(c2ccc(Cl)c(Cl)c2)c2ccccc21.Cl (stereo in doubt; 84) | 0.0016 µM |
